Source: PubChem BioAssay
TAAR1 agonist: agonists of human TAAR1; Q96RJ0; CHO RD-HGA16 TAAR1, Fluo-8 calcium fluorescence; vehicle wells 0%, saturating PEA agonist 100%; activation, % at 3 µM; hit rate 0.99% among 360,000; AID 624467;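 active = activation above the mean activation of all test compounds in the run plus 3 SD, cut at about 38% in these data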
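System: CHO RD-HGA16 cells carrying human TAAR1 plus Gα16; Incubation: 17-24 h seeding, 75 min 37 °C dye, 30 min RT; Measured by: Fluo-8 fluorescence, 5 s baseline then 140 s kinetic read; Control set: DMSO and PEA EC100; Replication: single well for each compound.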
TAAR1 antagonist: human TAAR1 antagonism; Q96RJ0; CHO RD-HGA16 TAAR1, Fluo-8 calcium fluorescence, antagonist; hit rate 1.5% among 360,000; inhibition, % at 3 µM;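 active = inhibition above a per-plate cutoff, the mean inhibition of test compounds on that plate plus 3 SD, cut at about 49% in these data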;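 also: 0% = DMSO plus EC80 beta-PEA response and 100% = DMSO alone without agonist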
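Test system: hTAAR1-expressing CHO RD-HGA16 cells, Gα16-coupled; Probe or stimulus: EC80 β-phenethylamine stimulus; Compound dosing: single nominal final test compound concentration of 3 µM; Timing: 140 s kinetic read after compound, 140 s after agonist; Signal: Fluo-8 calcium-sensitive fluorescence; Measure: % inhibition of agonist calcium response; Controls: DMSO and EC80 PEA controls.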
CHO parental Ca: counter-screen: ATP calcium response change in parental CHO cells; parental CHO-K1, ATP-induced calcium, Fluo-8 fluorescence; inhibition, % at 5.6 µM; hit rate 0.63% among 330,000; AID 463079;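 active = inhibition above that plate's mean sample inhibition plus 3 SD, cut at about 26% in these data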;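 also: 0% = ATP-challenged DMSO wells and 100% = DMSO wells without ATP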
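Measured by: calcium-sensitive Fluo-8 fluorescence / Test system: CHO parental line / Controls: ATP-challenged DMSO wells low, unchallenged DMSO wells high / Measure: % inhibition / Compound: single nominal dose of 5.6 µM per compound / Replicates: single well per compound, no replicates / Reagent: ATP as calcium-mobilizing challenge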
GPR7 antagonist: antagonists of human GPR7 (neuropeptides B/W receptor 1); GPR7-expressing cells, fluorescence antagonist assay; inhibition, % at 4.4 µM; hit rate 1.1% among 290,000; AID 1861; in the data active = inhibition above about 16%, passing the limit was not always enough;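 also: cells stimulated with the agonist NPW; 0% = agonist with vehicle and 100% = vehicle without agonist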
Target sequence (P48145 whole entry, looked up): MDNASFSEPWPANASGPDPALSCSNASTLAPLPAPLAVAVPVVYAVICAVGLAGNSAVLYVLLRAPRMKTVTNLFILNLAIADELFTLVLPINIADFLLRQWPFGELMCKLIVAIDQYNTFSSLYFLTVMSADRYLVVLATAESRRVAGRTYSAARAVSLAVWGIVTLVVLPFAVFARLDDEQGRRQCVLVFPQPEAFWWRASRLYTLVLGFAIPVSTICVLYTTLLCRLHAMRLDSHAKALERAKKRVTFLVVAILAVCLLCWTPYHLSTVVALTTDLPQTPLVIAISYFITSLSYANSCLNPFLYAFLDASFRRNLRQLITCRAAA
OX1R antag-1: blocks the human orexin 1 receptor; O43613; CHO/OX1R cells, Fluo-8 calcium fluorescence, orexin A; inhibition, % at 5 µM; hit rate 0.43% among 330,000;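 active = inhibition above its plate's threshold, mean inhibition of all tested compounds on the plate plus 3 SD, cut at about 37% in these data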;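 also: 0% = orexin A challenge wells and 100% = SB-334867-A antagonist wells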
OX1R antag-2: antagonists of human orexin 1 receptor (OX1R); O43613; OX1R-expressing cells, FRET antagonist read-out; inhibition, % at 6.6 µM; hit rate 1.8% among 330,000; AID 485270; in the data active = inhibition mostly above about 38%, no sharp cut-off; inactive = mostly below about 40%;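 also: 0% = agonist challenge alone and 100% = reference antagonist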
GPR7 antag cf: human GPR7 antagonism, confirmation assay. shares compounds with GPR7 antagonist. GPR7-expressing cells, calcium fluorescence antagonist mode. inhibition, % at 4.4 µM. hit rate 52% among 2,400; in the data active = inhibition above about 24%;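 also: stimulated with the GPR7 agonist NPW; 0% = agonist plus vehicle and 100% = vehicle alone without agonist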
MCHR1 antagonist: MCHR1 (human) antagonism in GPR7 counter-screen | shares compounds with GPR7 antagonist | MCHR1-expressing cells, fluorescence antagonist assay | inhibition, % at 4.4 µM | hit rate 62% among 2,400 | AID 2148;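 also: 0% = vehicle with agonist and 100% = vehicle without agonist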
OX1R HTRF conf: confirmation of human orexin 1 receptor antagonists, HTRF format. OX1R-expressing cells, HTRF antagonist assay. inhibition, % at 6.6 µM. shares compounds with OX1R antag-2. hit rate 49% among 1,800; in the data active = inhibition above about 55%;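 also: CHO cells expressing OX1R stimulated with orexin A at about EC80; 0% = agonist challenge alone and 100% = reference antagonist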
CHO-K1 HTRF cnt: counter-screen: parental CHO-K1 HTRF response; shares compounds with OX1R antag-2; parental CHO-K1 cells, HTRF counterscreen; inhibition, % at 6.6 µM; hit rate 48% among 1,800; AID 493232; in the data active = inhibition above about 17%;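 also: 0% = agonist challenge with vehicle and 100% = vehicle alone without agonist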
nonsel antag count: nonselective antagonism, TAAR1 counter-screen; shares compounds with TAAR1 antagonist; counterscreen cell line, calcium fluorescence, antagonist mode; inhibition, % at 3 µM; hit rate 77% among 2,400; AID 651780;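 also: CHO-Ga16 host cells stimulated with ATP at an EC80 level; 0% = agonist EC80 plus vehicle and 100% = vehicle without agonist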
TAAR1 ant conf: confirmation of human TAAR1 antagonists; shares compounds with TAAR1 antagonist; TAAR1-expressing cells, fluorescence antagonist read-out; inhibition, % at 3 µM; hit rate 40% among 2,400; in the data active = inhibition above about 49%;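 also: CHO-Ga16 host cells challenged with agonist PEA near its EC80; 0% = agonist at EC80 plus vehicle and 100% = vehicle with no agonist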
Ga16 nonsel ag: nonselective Ga16 agonist in TAAR1 antagonist counter-screen | shares compounds with TAAR1 antagonist | Ga16-expressing cells, calcium fluorescence, agonist counterscreen | activation, % at 3 µM | hit rate 18% among 2,400 | AID 651953; in the data active = activation above about 12%;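 also: 0% = vehicle wells and 100% = saturating stimulus response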
TAAR1 ag count: TAAR1 agonism, antagonist counter-screen. shares compounds with TAAR1 antagonist. hTAAR1 cell line, fluorescence activation, agonist mode. activation, % at 3 µM. hit rate 2% among 2,400; in the data active = activation above about 37%;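 also: CHO cells stably expressing TAAR1 with calcium dye readout; 0% = DMSO vehicle and 100% = full agonist response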
* = called active by the depositor; / = no result shown. Sampled rows, rich in hits. Any-hit rate of the full collection: about 4.5%. Rule as the data show it, unless noted: active = inhibition above about 22%; inactive = the rest.

SMILES	TAAR1 agonist	TAAR1 antagonist	CHO parental Ca	GPR7 antagonist	OX1R antag-1	OX1R antag-2	GPR7 antag cf	MCHR1 antagonist	nonsel antag count	TAAR1 ant conf	Ga16 nonsel ag	TAAR1 ag count	others
O=C(COc1ccccc1)Nc1cccc2c1CCCC2	9.1	10.2	-2.1	3.8	-26.4	30.9	/	/	/	/	/	/
Clc1nssc1=Nc1ccccc1	/	/	/	-4.6	/	/	/	/	/	/	/	/
Cc1cc(C)cc(NC(=O)Nc2ccc3c(c2)N(C)C(=O)CS3)c1	6.7	82.3*	34.0*	25.2*	11.4	21.6	29.5*	75.7*	42.8*	51.0*	11.4	6.5
O=C(c1ccc([N+](=O)[O-])s1)N1CCN(c2ccc(C(F)(F)F)cn2)CC1	-4.0	-1.2	17.4	36.3*	5.7	99.4*	46.7*	57.9*	/	/	/	/	OX1R HTRF conf=28.6;CHO-K1 HTRF cnt=18.9*
O=C(COc1cccc(NC(=O)c2cccc([N+](=O)[O-])c2)c1)c1ccc(F)cc1	27.1	77.5*	-0.1	29.1*	0.9	22.5	35.3*	69.9*	38.5*	57.9*	12.2*	19.7
O=C(CCNC(=O)c1ccc(Cl)cc1)NCc1ccco1	2.8	-17.7	-6.2	/	-10.1	9.3	/	/	/	/	/	/
COc1cc(/C=C2/SC(=NCc3ccccc3)N(Cc3ccccc3)C2=O)ccc1O	8.0	-3.8	-16.4	-2.1	-24.9	11.8	/	/	/	/	/	/
O=C(c1ccc([N+](=O)[O-])s1)N1CCN(c2ncccn2)CC1	0.2	2.2	/	/	/	/	/	/	/	/	/	/
O=C(NC1CCCC1)C(c1ccncc1)N(Cc1ccccc1)C(=O)Cc1cccs1 (stereo unspecified)	10.2	-10.7	-28.4	-3.5	-32.7	9.0	/	/	/	/	/	/
CN(Cc1ccccc1)c1nc2nonc2nc1N1CCCC(CN2CCCC2=O)C1 (stereo unspecified)	0.5	4.8	-30.9	-1.4	-26.0	19.8	/	/	/	/	/	/
COCCN(C(=O)Cc1cccs1)C(C(=O)NCc1ccc(OC)cc1)c1ccc(C)cc1 (stereo unspecified)	14.5	28.0	-13.7	-9.5	-3.9	7.4	/	/	/	/	/	/
O=C(Nc1nc(-c2ccccc2)cs1)c1ccccc1NS(=O)(=O)c1ccc(F)cc1	3.9	69.7*	57.2*	23.9*	63.5*	94.2*	41.8*	60.3*	57.6*	67.7*	10.4	3.7
Cc1ccccc1CN1CCc2c(OCC(=O)N3CCCc4ccccc43)cccc2C1=O	12.0	72.1*	-2.5	22.2*	11.6	27.8	30.6*	60.5*	40.6*	53.8*	10.7	7.9
CCN1CCN(Cc2ccc(NC(=O)c3ccc(C)c(NC(=O)C(=O)c4c[nH]c5ccccc45)c3)cc2C(F)(F)F)CC1	20.7	78.5*	22.1	35.9*	8.5	46.1	60.9*	74.1*	45.8*	47.1	10.6	10.3
